Experimental data from ChEMBL document CHEMBL1122376, “Pyrazolo[3,4-d]pyrimidine ribonucleosides as anticoccidials. 3. Synthesis and activity of some nucleosides of 4-[(arylalkenyl)thio]pyrazolo[3,4-d]pyrimidines” (1983).
≈ marks a conversion by molar mass, not a printed value.

How the values were obtained:
Format in all cases: functional
Eimeria tenella [1] = assay: In vivo anti-coccidial activity expressed as number of the chicks cleared of Eimeria tenella lesions out of a group of five, at 25 ppm in the diet.
Outline: (§1)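 Week-old chicks, given compound in the diet. E. tenella (Weybridge strain) infection given together with E. acervulina (Ongar strain).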

Eimeria tenella [2] = assay: In vivo anti-coccidial activity expressed as number of the chicks cleared of Eimeria tenella lesions out of a group of five, at 50 ppm in the diet.; outline: as §1
Eimeria tenella [3] = assay: In vivo anti-coccidial activity expressed as number of the chicks cleared of Eimeria tenella lesions out of a group of five, at 200 ppm in the diet.; outline: as §1
Eimeria tenella [4] = assay: In vitro inhibitory activity against Eimeria tenella in embryonic chick liver cells.
Outline: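 E. tenella, Weybridge strain, grown in vitro in embryonic chick liver cells.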

Eimeria tenella [5] = assay: In vivo anti-coccidial activity expressed as number of the chicks cleared of Eimeria tenella lesions out of a group of five, at 400 ppm in the diet.; outline: as §1
Eimeria tenella [6] = assay: In vivo anti-coccidial activity expressed as number of the chicks cleared of Eimeria tenella lesions out of a group of five, at 100 ppm in the diet.; outline: as §1
Eimeria tenella [7] = assay: In vivo anti-coccidial activity expressed as number of the chicks cleared of Eimeria tenella lesions out of a group of five, at 300 ppm in the diet.; outline: as §1
Eimeria tenella [8] = assay: In vivo anti-coccidial activity expressed as number of the chicks cleared of Eimeria tenella lesions out of a group of five, at 200 ppm in the diet;one chick out of 5 died and contained lesions due to the parasite.
Eimeria tenella [9] = assay: In vivo anti-coccidial activity expressed as number of the chicks cleared of Eimeria tenella lesions out of a group of five, at 25 ppm in the diet;At 12.5 ppm, no chicks were cleared.; outline: as §1
Eimeria tenella [10] = assay: In vivo anti-coccidial activity expressed as number of the chicks cleared of Eimeria tenella lesions out of a group of five, at 12.5 ppm in the diet.; outline: as §1
Eimeria tenella [11] = assay: In vivo anti-coccidial activity expressed as number of the chicks cleared of Eimeria tenella lesions out of a group of five, at 25 ppm in the diet;At 12.5 p.p.m. no chicks were cleared.; outline: as §1
Eimeria tenella [12] = assay: In vivo anti-coccidial activity expressed as number of the chicks cleared of Eimeria tenella lesions out of a group of five, at 200 ppm in the diet;one chick out of a group of 5 died and contained lesions due to the parasite.

Row | Compound | Activity (Eimeria tenella [1]) | Activity (Eimeria tenella [2]) | Activity (Eimeria tenella [3]) | MIC (Eimeria tenella [4]) | Activity (Eimeria tenella [6]) | other results
1 | CC(=O)OC[C@H]1O[C@@H](n2ncc3c(SC/C=C/c4ccccc4)ncnc32)[C@H](OC(C)=O)[C@@H]1OC(C)=O | 1 | 5 | 5 | 1.25 µg/mL (≈ 2.37 µM) |  | 
2 | OC[C@H]1OC(n2ncc3c(SC/C=C/c4ccc(Cl)c(Cl)c4)ncnc32)[C@H](O)[C@@H]1O (stereo partly drawn) |  |  | 2 | 0.31 µg/mL (≈ 0.66 µM) |  | 
3 | OC[C@H]1OC(n2ncc3c(SC/C=C/c4cccc(O)c4)ncnc32)[C@H](O)[C@@H]1O (stereo partly drawn) |  |  |  | 20 µg/mL (≈ 48 µM) |  | Activity (Eimeria tenella [5]): 0
4 | C/C=C/CSc1ncnc2c1cnn2C1O[C@H](CO)[C@@H](O)[C@H]1O (stereo partly drawn) | 0 | 0 | 5 | 0.019 µg/mL (≈ 0.0561 µM) | 4 | 
5 | OC[C@H]1OC(n2ncc3c(S)ncnc32)[C@H](O)[C@@H]1O (stereo partly drawn) |  |  | 2 | 0.31 µg/mL (≈ 1.09 µM) |  | 
6 | COc1ccccc1/C=C/CSc1ncnc2c1cnn2C1O[C@H](CO)[C@@H](O)[C@H]1O (stereo partly drawn) |  |  |  | 1.25 µg/mL (≈ 2.9 µM) |  | Activity (Eimeria tenella [7]): 1
7 | OC[C@H]1OC(n2ncc3c(SC/C=C/c4cccc(C(F)(F)F)c4)ncnc32)[C@H](O)[C@@H]1O (stereo partly drawn) |  |  |  | 5 µg/mL (≈ 10.7 µM) |  | Activity (Eimeria tenella [8]): 1
8 | COc1cc(/C=C/CSc2ncnc3c2cnn3C2O[C@H](CO)[C@@H](O)[C@H]2O)cc(OC)c1OC (stereo partly drawn) |  |  | 5 | 0.31 µg/mL (≈ 0.632 µM) | 2 | Activity (Eimeria tenella [5]): 5
9 | C=CCSc1ncnc2c1cnn2C1O[C@H](CO)[C@@H](O)[C@H]1O (stereo partly drawn) | 1 | 2 | 5 | 0.019 µg/mL (≈ 0.0586 µM) | 5 | 
10 | OC[C@H]1OC(n2ncc3c(SC/C=C/C=C/c4ccccc4)ncnc32)[C@H](O)[C@@H]1O (stereo partly drawn) | 1 | 5 | 5 | 0.019 µg/mL (≈ 0.0445 µM) |  | 
11 | OC[C@H]1OC(n2ncc3c(SC/C=C\c4ccccc4)ncnc32)[C@H](O)[C@@H]1O (stereo partly drawn) |  | 0 |  | > 20 µg/mL | 0 | Activity (Eimeria tenella [9]): 0
12 | O=P(O)(O)OC[C@H]1OC(n2ncc3c(SC/C=C/c4ccccc4)ncnc32)[C@H](O)[C@@H]1O (stereo partly drawn) | 5 | 5 | 5 | 0.012 µg/mL (≈ 0.025 µM) | 5 | Activity (Eimeria tenella [10]): 0
13 | COc1ccc(/C=C/CSc2ncnc3c2cnn3C2O[C@H](CO)[C@@H](O)[C@H]2O)cc1 (stereo partly drawn) |  |  |  | 1.25 µg/mL (≈ 2.9 µM) |  | Activity (Eimeria tenella [7]): 2
14 | OC[C@H]1OC(n2ncc3c(SCC#Cc4ccccc4)ncnc32)[C@H](O)[C@@H]1O (stereo partly drawn) | 1 | 0 | 5 | 0.019 µg/mL (≈ 0.0477 µM) | 2 | 
15 | OC[C@H]1OC(n2ncc3c(SC/C=C/c4ccc(Cl)cc4)ncnc32)[C@H](O)[C@@H]1O (stereo partly drawn) | 0 | 0 | 5 | 0.31 µg/mL (≈ 0.713 µM) | 5 | 
16 | OC[C@H]1OC(n2ncc3c(SC/C=C/c4ccccc4)ncnc32)[C@H](O)[C@@H]1O (stereo partly drawn) |  | 5 | 5 | 0.078 µg/mL (≈ 0.195 µM) | 5 | Activity (Eimeria tenella [11]): 5
17 | OC[C@H]1OC(n2ncc3c(SC/C=C/c4cccc(Br)c4)ncnc32)[C@H](O)[C@@H]1O (stereo partly drawn) | 1 | 4 | 5 | 5 µg/mL (≈ 10.4 µM) | 5 | 
18 | Cc1ccc(/C=C/CSc2ncnc3c2cnn3C2O[C@H](CO)[C@@H](O)[C@H]2O)cc1 (stereo partly drawn) |  |  |  | 5 µg/mL (≈ 12.1 µM) |  | Activity (Eimeria tenella [12]): 0
19 | OC[C@H]1OC(n2ncc3c(SC/C=C/c4ccc(OCc5ccccc5)cc4)ncnc32)[C@H](O)[C@@H]1O (stereo partly drawn) | 1 | 0 | 5 | 1.25 µg/mL (≈ 2.47 µM) | 2 | 
20 | OC[C@H]1OC(n2ncc3c(SC/C=C/c4ccc(Cl)cc4Cl)ncnc32)[C@H](O)[C@@H]1O (stereo partly drawn) |  |  | 2 | 1.25 µg/mL (≈ 2.66 µM) |  | 
